Tests used:
[1] = target: T1, Amine oxidase [flavin-containing] A (Homo sapiens, UniProt P21397); test: Inhibition of human recombinant MAOA expressed in BTI-TN-5B1-4 cells using p-tyramine substrate assessed as reduction in H2O2 production; assay type: cell-based
T1 sequence (P21397 whole entry): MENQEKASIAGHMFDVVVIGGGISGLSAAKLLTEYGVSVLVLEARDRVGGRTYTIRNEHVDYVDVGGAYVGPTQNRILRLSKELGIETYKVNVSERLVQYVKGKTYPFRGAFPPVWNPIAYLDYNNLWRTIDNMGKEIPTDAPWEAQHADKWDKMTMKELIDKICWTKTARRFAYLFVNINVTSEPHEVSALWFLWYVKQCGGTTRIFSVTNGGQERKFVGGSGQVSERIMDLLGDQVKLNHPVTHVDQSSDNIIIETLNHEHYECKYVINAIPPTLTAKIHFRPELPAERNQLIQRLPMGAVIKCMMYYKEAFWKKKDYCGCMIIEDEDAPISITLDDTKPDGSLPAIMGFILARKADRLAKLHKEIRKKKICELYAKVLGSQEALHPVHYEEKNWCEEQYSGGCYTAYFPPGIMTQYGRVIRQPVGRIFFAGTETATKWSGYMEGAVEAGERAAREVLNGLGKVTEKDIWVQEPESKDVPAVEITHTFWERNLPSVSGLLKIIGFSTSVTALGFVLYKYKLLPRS

[2] = Octanol/water partition coefficient, log P of the compound; assay type: physicochemical
[3] = target: Amine oxidase [flavin-containing] B (Homo sapiens) (UniProt P27338); test: Reversible inhibition of human recombinant MAOB expressed in BTI-TN-5B1-4 cells assessed as AUF/t ratio at 2.5 nM by effective dilution method relative to untreated control; set-up: scale not given: the % may be the effect or the level left; conditions: BTI-TN-5B1-4, human
[4] = Permeability by PAMPA method; assay type: ADME; conditions: read-out: Peff
Outline: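 PAMPA-BBB assay. A PVDF filter was coated with porcine brain lipid in dodecane (20 mg/mL). Compound at 100 µg/mL in PBS pH 7.4/ethanol 70:30 was placed in the donor wells, with the same buffer in the acceptor wells. Plates were incubated 240 min at 25 °C, and acceptor concentration was read by UV-vis at five wavelengths, four wells, ≥3 runs, mean ± SD. Ten reference drugs validated each run.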

[5] = target: T2, Amine oxidase [flavin-containing] B (Homo sapiens, UniProt P27338); assay type: cell-based, BTI-TN-5B1-4
T2 sequence (P27338 whole entry): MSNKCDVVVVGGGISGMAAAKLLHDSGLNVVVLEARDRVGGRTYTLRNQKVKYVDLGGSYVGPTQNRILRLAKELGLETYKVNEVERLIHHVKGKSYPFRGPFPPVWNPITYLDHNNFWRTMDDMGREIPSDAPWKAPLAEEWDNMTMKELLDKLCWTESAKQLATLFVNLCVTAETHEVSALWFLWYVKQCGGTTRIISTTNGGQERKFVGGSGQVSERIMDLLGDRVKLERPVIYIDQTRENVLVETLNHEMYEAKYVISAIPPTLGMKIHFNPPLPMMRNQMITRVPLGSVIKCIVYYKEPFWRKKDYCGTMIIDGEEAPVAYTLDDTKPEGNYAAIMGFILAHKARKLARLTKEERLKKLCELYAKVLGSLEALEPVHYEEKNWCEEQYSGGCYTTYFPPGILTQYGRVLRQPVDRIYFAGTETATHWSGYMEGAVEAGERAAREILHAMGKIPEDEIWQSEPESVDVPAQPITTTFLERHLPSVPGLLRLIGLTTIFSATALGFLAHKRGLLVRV

Homo sapiens = species: Homo sapiens; test: Selectivity index, ratio of IC50 for human recombinant MAOA to IC50 for human recombinant MAOB
Outline: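 Ratio of IC50 (hMAO-A) to IC50 (hMAO-B). Both come from the Amplex Red/p-tyramine H2O2 assay with recombinant insect-cell microsomal isoforms. Each IC50 is the mean of five experiments. Where an IC50 was not reached at the highest concentration tested (100), that IC50 was taken as greater than 100.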

[6] = target: T1, Amine oxidase [flavin-containing] A; test: Inhibition of human recombinant MAOA expressed in BTI-TN-5B1-4 cells using p-tyramine substrate assessed as reduction in H2O2 production at 100 uM; assay type: cell-based; conditions: bti-tn-5b1-4, 100 µM
[7] = target: T1, Amine oxidase [flavin-containing] A; test: Reversible inhibition of human recombinant MAOA expressed in BTI-TN-5B1-4 cells assessed as AUF/t ratio at 20 nM by effective dilution method relative to untreated control; assay type: cell-based; set-up: scale not given: the % may be the effect or the level left; conditions: BTI-TN-5B1-4, human; read-out: Activity
[8] = target: T2, Amine oxidase [flavin-containing] B; test: Inhibition of human recombinant MAOB expressed in BTI-TN-5B1-4 cells using p-tyramine substrate assessed as reduction in H2O2 production at 100 uM; assay type: cell-based; conditions: bti-tn-5b1-4, 100 µM
Outline: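 Microsomal hMAO-B from BTI-TN-5B1-4 insect cells infected with recombinant baculovirus. Enzyme, dosed to oxidise 165 pmol p-tyramine/min, was preincubated with drug in 0.05 M sodium phosphate pH 7.4 (DMSO ≤1%) for 15 min at 37 °C. Reaction started with Amplex Red, 1 U/mL HRP and 1 mM p-tyramine. Resorufin fluorescence (ex 545/em 590 nm) read over 15 min at 37 °C, minus enzyme-free background, versus vehicle control.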

Row | Structure (SMILES) | IC50 ([1]; read-out: IC50) [nM] | logP [2] | activity at 0.0025 µM [3] [%] | Papp [4] [×10⁻⁶ cm/s] | IC50 ([5]; read-out: IC50) [nM] | Ratio IC50 (Homo sapiens) | IC50 ([1]; bti-tn-5b1-4) | inhibition (INH) [6] | activity at 0.02 µM [7] [%] | inhibition (INH) [8] | IC50 ([5]; bti-tn-5b1-4)
1 | Cc1ccc2oc(=O)c(-c3ccc([N+](=O)[O-])cc3)cc2c1 | 4180 | 4.12 | 80 | 10.5 | 2.1 | 2090 | – | – | – | – | –
2 | Cc1ccc2oc(=O)c(-c3cccc(N)c3)cc2c1 | – | 3.21 | – | – | 2.2 | > 50000 | Not Active | Not Active | – | – | –
3 | Cc1ccc2oc(=O)c(-c3cccc([N+](=O)[O-])c3)cc2c1 | – | 4.1 | – | – | 6 | > 16700 | Not Active | Not Active | – | – | –
4 | C#CCN(C)[C@H](C)Cc1ccccc1 [SELEGILINE] | – | – | – | – | – | – | – | – | 8.51 | – | –
5 | Cc1ccc2oc(=O)c(-c3ccccc3N)cc2c1 | – | 3.6 | – | – | 2170 | > 46 | Not Active | Not Active | – | – | –
6 | Cc1ccc2oc(=O)c(-c3ccc(N)cc3)cc2c1 | – | 3.24 | – | – | 4.1 | > 25000 | Not Active | Not Active | – | – | –
7 | O=C(NCCN1CCOCC1)c1ccc(Cl)cc1 [MOCLOBEMIDE] | – | 1.68 | – | – | – | – | – | – | – | Not Active | Not Active
8 | Cc1ccc2oc(=O)c(-c3ccccc3[N+](=O)[O-])cc2c1 | – | 4.07 | – | – | 5520 | > 18 | Not Active | Not Active | – | – | –

Source: ChEMBL document CHEMBL3352289, “Potent and selective MAO-B inhibitory activity: amino- versus nitro-3-arylcoumarin derivatives” (Bioorg Med Chem Lett, 2015)
